ChEMBL document CHEMBL1142740, “Pyrroloquinolone PDE5 inhibitors with improved pharmaceutical profiles for clinical studies on erectile dysfunction” (J Med Chem, 2005)

What was measured:
[1] = target: T1, cGMP-specific 3',5'-cyclic phosphodiesterase (Rattus norvegicus, UniProt O54735); experiment: Inhibition of phosphodiesterase 5 in rat fetal lung fibroblast (RFL-6) cells; assay type: cell-based
[2] = system: RFL-6; experiment: Ratio of inhibitory constant against phosphodiesterase 2 and phosphodiesterase 5 in rat fetal lung fibroblast (RFL-6) cells; assay type: cell-based
[3] = (§1) Oral bioavailability in rat; assay type: ADME, organism-based; conditions: in vivo
Summary of the method: (§2)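 Male Sprague-Dawley rats, male beagle dogs and male rhesus monkeys, three per group. The oral arm received 30 mg/kg in 0.5% methylcellulose; the iv arm received 3.0 mg/kg in 20% HPBCD. Blood was drawn at 0, 0.5, 1, 2, 4, 6 and 24 h, and plasma drug was quantified by LC/MS. Bioavailability is reported as value and standard deviation.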

[4] = system: RFL-6; experiment: Ratio of inhibitory constant against phosphodiesterase 1 and phosphodiesterase 5 in rat fetal lung fibroblast (RFL-6) cells; assay type: cell-based
[5] = system: RFL-6; experiment: Ratio of inhibitory constant against rod phosphodiesterase 6 and phosphodiesterase 5 in rat fetal lung fibroblast (RFL-6) cells; assay type: cell-based
[6] = system: RFL-6; experiment: Ratio of inhibitory constant against cone phosphodiesterase 6 and phosphodiesterase 5 in rat fetal lung fibroblast (RFL-6) cells; assay type: cell-based
[7] = system: RFL-6; experiment: Ratio of inhibitory constant against phosphodiesterase 3 and phosphodiesterase 5 in rat fetal lung fibroblast (RFL-6) cells; assay type: cell-based
[8] = system: RFL-6; experiment: Ratio of inhibitory constant against phosphodiesterase 4 and phosphodiesterase 5 in rat fetal lung fibroblast (RFL-6) cells; assay type: cell-based
[9] = as §1; assay type: ADME, organism-based; conditions: in vivo; summary of the method: as §2; remark: listed apart in the source
[10] = system: Canis familiaris; experiment: Effect on intracavernosal pressure after i.v. administration in electrically stimulated dogs; assay type: functional; conditions: Canis lupus familiaris, iv
[11] = system: RFL-6; experiment: Ratio of binding affinity towards phosphodiesterase 4 and phosphodiesterase 5 in rat fetal lung fibroblast (RFL-6) cells; assay type: cell-based
[12] = target: cGMP-specific 3',5'-cyclic phosphodiesterase (Rattus norvegicus) (UniProt O54735); conditions: RFL-6
[13] = target: T1, cGMP-specific 3',5'-cyclic phosphodiesterase; experiment: Inhibitory concentration against phosphodiesterase 5 in rat fetal lung fibroblast (RFL-6) cells; assay type: cell-based
[14] = Oral bioavailability in monkey was determined; assay type: ADME, organism-based; conditions: cercopithecidae, in vivo; summary of the method: as §2
[15] = Oral bioavailability in dog; assay type: ADME, organism-based, Canis lupus familiaris; conditions: in vivo; summary of the method: as §2
[16] = target: cGMP-specific 3',5'-cyclic phosphodiesterase (Rattus norvegicus) (UniProt O54735); experiment: pKa value for phosphodiesterase 5 in rat fetal lung fibroblast (RFL-6) cells; assay type: functional, cell-based

Row | Ki [1] [nM] | bioavailability [3] [%] | bioavailability [9] [%] | Pka [12] | IC50 [13] [nM] | bioavailability [14] [%] | bioavailability [15] [%] | pKa [16] | pka [16] | SMILES | Selectivity [2] | Selectivity [4] | Selectivity [5] | Selectivity [6] | Selectivity [7] | Selectivity [8] | ED50 [10] [µg/kg] | Selectivity [11]
1 | 0.53 | – | – | – | – | – | – | – | – | CCN(CC)CCOc1ccc(-c2cnc(N3Cc4c(nc5ccccc5c4O)C3c3ccc4c(c3)CCO4)nc2)cc1 (stereo unspecified) | – | – | – | – | – | – | – | –
2 | 0.24 | 0 | – | – | – | – | – | – | – | Cc1ncc(-c2cnc(N3Cc4c(nc5ccccc5c4O)C3c3ccc4c(c3)CCO4)nc2)n1C (stereo unspecified) | > 15000 | > 15000 | 237 | 219 | > 15000 | > 2500 | – | –
3 | 0.19 | – | – | – | – | – | – | – | – | Oc1c2c(nc3ccccc13)C(c1ccc3occc3c1)N(c1ncc(-c3ccccn3)cn1)C2 (stereo unspecified) | > 15000 | 15000 | 22.6 | 22.3 | > 15000 | 2500 | – | –
4 | 0.15 | 39 | – | – | – | – | – | – | – | Oc1c2c(nc3ccccc13)C(c1ccc3c(c1)CCO3)N(c1ccc(-c3ccccn3)cn1)C2 (stereo unspecified) | > 15000 | > 15000 | 93 | 69.2 | > 15000 | > 2500 | – | –
5 | 0.65 | 38 | 38 | – | – | – | – | – | – | O=c1c2c([nH]c3ccccc13)C(c1ccc3c(c1)CCO3)N(c1ccccn1)C2 (stereo unspecified) | – | – | – | – | – | – | – | –
6 | – | – | – | – | – | – | – | – | – | CCCc1nn(C)c2c(=O)[nH]c(-c3cc(S(=O)(=O)N4CCN(C)CC4)ccc3OCC)nc12 | – | – | – | – | – | – | 5.1 | –
7 | 6.43 | – | – | – | – | – | – | – | – | Oc1c2c(nc3ccccc13)C(c1ccc3c(c1)CCO3)N(c1ccc(-c3ccccn3)nc1)C2 (stereo unspecified) | > 15000 | > 15000 | – | – | > 15000 | > 2500 | – | –
8 | 0.24 | – | – | – | – | – | – | – | – | Cc1ncc(-c2cnc(N3Cc4c(nc5ccccc5c4O)C3c3ccc4c(c3)CCO4)nc2)n1Cc1ccccc1 (stereo unspecified) | > 15000 | > 15000 | 366 | 359 | > 15000 | > 2500 | – | –
9 | 0.22 | – | – | – | – | – | – | – | – | Oc1c2c(nc3ccccc13)C(c1ccc3c(c1)CCO3)N(c1ncc(-c3ccncc3)cn1)C2 (stereo unspecified) | > 15000 | > 15000 | 10.5 | 12.1 | > 15000 | > 2500 | – | –
10 | 0.51 | – | – | – | – | – | – | – | – | Oc1c2c(nc3ccccc13)C(c1ccc3c(c1)CCO3)N(c1ccc(-n3ccnc3)cc1)C2 (stereo unspecified) | > 15000 | > 15000 | 499 | 1840 | > 15000 | > 2500 | – | –
11 | 0.019 | – | – | – | – | – | – | – | – | Oc1c2c(nc3ccccc13)[C@@H](c1ccc3c(c1)CCO3)N(c1ncc(-c3ccccn3)cn1)C2 | > 15000 | > 15000 | 99 | 67 | > 15000 | > 2500 | 8.03 | –
12 | 5 | – | – | – | – | – | – | – | – | CN1CC(=O)N2[C@H](c3ccc4c(c3)OCO4)c3[nH]c4ccccc4c3C[C@@H]2C1=O | > 2000 | > 2000 | – | 1000 | > 2000 | > 2000 | – | –
13 | 0.33 | – | – | – | – | – | – | – | – | Cn1cncc1-c1ccc(N2Cc3c(nc4ccccc4c3O)C2c2ccc3c(c2)CCO3)nc1 (stereo unspecified) | > 15000 | > 15000 | 2.6 | 10.3 | > 15000 | – | – | > 2500
14 | 0.52 | – | – | – | – | – | – | – | – | COc1ccc(-c2cnc(N3Cc4c(nc5ccccc5c4O)C3c3ccc4c(c3)CCO4)nc2)cc1 (stereo unspecified) | – | – | – | – | – | – | – | –
15 | – | 31.3 | – | 9.24 | – | – | – | – | – | Oc1c2c(nc3ccccc13)C(c1ccc3c(c1)CCO3)N(c1ncc(-c3ccccn3)cn1)C2 (stereo unspecified) | > 15000 | > 15000 | – | – | > 15000 | – | – | –
16 | – | – | – | – | 1.9 | – | – | – | – | Oc1c2c(nc3ccccc13)C(c1ccc3c(c1)CCO3)N(c1ncc(Br)cn1)C2 (stereo unspecified) | > 15000 | > 15000 | 35.7 | 39.2 | > 15000 | > 2500 | – | –
17 | 0.12 | – | – | – | – | 40 | 69 | – | – | Oc1c2c(nc3ccccc13)[C@@H](c1ccc3c(c1)CCO3)N(c1ccccn1)C2 | > 15000 | > 15000 | 173 | 106 | > 15000 | > 2500 | 9.85 | –
18 | – | – | – | – | 1.75 | – | – | – | – | Oc1c2c(nc3ccccc13)C(c1ccc3c(c1)OCO3)N(c1ccc(-n3ccnc3)cc1)C2 (stereo unspecified) | > 4870 | > 15000 | 20.1 | 13.2 | > 10300 | > 2500 | – | –
19 | – | 12 | – | – | – | – | – | 4.4 | – | Oc1c2c(nc3ccccc13)C(c1ccc3c(c1)CCO3)N(c1ncccn1)C2 (stereo unspecified) | > 15000 | > 15000 | 755 | 310 | > 15000 | > 2500 | – | –
20 | 0.17 | – | – | – | – | – | – | – | – | Oc1c2c(nc3ccccc13)C(c1ccc3c(c1)CCO3)N(c1ccc(-c3cncn3Cc3ccccc3)cn1)C2 (stereo unspecified) | > 15000 | > 15000 | 57.6 | 68.9 | 4560 | > 2500 | – | –
21 | – | – | – | – | – | – | – | – | 5 | Oc1c2c(nc3ccccc13)C(c1ccc3c(c1)CCO3)N(c1ccccn1)C2 (stereo unspecified) | > 15000 | > 15000 | 219 | 237 | > 15000 | > 2500 | – | –
22 | 0.36 | – | – | – | – | – | – | – | – | Oc1c2c(nc3ccccc13)C(c1ccc3c(c1)CCO3)N(c1ncc(-c3cccnc3)cn1)C2 (stereo unspecified) | > 15000 | > 15000 | 127 | 66.5 | > 15000 | > 2500 | – | –
23 | 0.29 | – | – | – | – | – | – | – | – | Oc1c2c(nc3ccccc13)C(c1ccc3c(c1)OCO3)N(c1ncc(-c3cccnc3)cn1)C2 (stereo unspecified) | > 15000 | > 15000 | 9.3 | 7.6 | > 15000 | > 2500 | – | –
